Bioassay records (PubChem BioAssay)
Arrestin-AP2 inh: human beta-arrestin and AP2 interaction inhibition; FITC-arrestin peptide / GST-AP2 beads, flow cytometry; AP2 beta2 appendage carries R879A mutation; inhibition, % at 10 µM; 340,000 tested, 0.31% active; AID 504490;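 active = inhibition above a set limit, near 3 SD of compounds lacking own fluorescence, cut at about 54% in these data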
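system = GST-tagged AP2 beta2-adaptin appendage (R879A) on 4 µm glutathione beads | reagent = FITC-labelled arrestin peptide probe, 50 nM final | schedule = compound with beads 12 min RT, then probe 1 h RT | signal = HyperCyt-sampled flow cytometry, FL1 channel, ex 488/em 535 nm | read-out = percent response from loss of bead-bound FITC fluorescence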
HTR5A inv ag: inverse agonist of human HTR5A in OPRM1-OPRD1 counter-screen. inhibition, % at 9.3 µM. HTR5A cell line, luminescence, inverse agonism. 340,000 tested, 0.083% active. P47898; in the data active = inhibition mostly above about 23%, no sharp cut-off; inactive = mostly below about 18%
DAGLB inhibitor: blocks human DAGLB lipase activity. AID 504411. inhibition, % at 5.17 µM. Q8NCG7. HEK293T DAGLB membrane lysate, EnzChek fluorogenic substrate. 340,000 tested, 0.059% active; in the data active = inhibition above about 34%
OPRM1-OPRD1 ag: agonists of human mu-delta opioid receptor heterodimerization. cells, OPRM1-OPRD1 heterodimerization, luminescence. activation, % at 9.3 µM. 340,000 tested, 0.3% active; in the data active = activation above about 18%
Target sequence (P35372 whole entry, looked up): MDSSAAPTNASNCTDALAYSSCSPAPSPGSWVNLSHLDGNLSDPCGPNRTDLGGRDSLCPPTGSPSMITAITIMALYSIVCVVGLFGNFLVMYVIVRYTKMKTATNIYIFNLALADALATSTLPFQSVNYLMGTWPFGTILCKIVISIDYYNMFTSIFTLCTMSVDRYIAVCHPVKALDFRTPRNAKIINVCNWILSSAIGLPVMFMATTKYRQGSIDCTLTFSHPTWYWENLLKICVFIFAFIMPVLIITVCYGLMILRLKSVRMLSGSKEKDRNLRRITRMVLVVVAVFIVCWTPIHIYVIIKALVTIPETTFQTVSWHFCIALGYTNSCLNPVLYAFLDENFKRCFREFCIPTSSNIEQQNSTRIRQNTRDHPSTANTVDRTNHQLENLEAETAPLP
Target sequence (P41143 whole entry, looked up): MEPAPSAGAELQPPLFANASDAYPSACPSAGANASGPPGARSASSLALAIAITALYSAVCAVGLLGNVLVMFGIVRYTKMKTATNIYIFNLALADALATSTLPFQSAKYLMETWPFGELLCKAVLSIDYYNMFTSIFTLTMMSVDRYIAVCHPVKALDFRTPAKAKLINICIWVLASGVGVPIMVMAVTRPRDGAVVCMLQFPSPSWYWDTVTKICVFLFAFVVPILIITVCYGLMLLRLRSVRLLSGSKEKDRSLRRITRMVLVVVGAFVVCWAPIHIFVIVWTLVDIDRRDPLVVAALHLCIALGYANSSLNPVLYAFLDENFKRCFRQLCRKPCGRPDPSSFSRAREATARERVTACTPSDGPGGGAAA
HTR5A ag: activates human HTR5A in OPRM1-OPRD1 agonist counter-screen | 340,000 tested, 0.61% active | P47898 | AID 504692 | HTR5A agonist assay, luminescence, cell-based | activation, % at 9.3 µM; in the data active = activation mostly above about 9.5%, no sharp cut-off; inactive = mostly below about 7.6%
MOR-DOR inv ag: inverse agonists of human mu-delta opioid receptor heterodimerization; P35372+P41143; cell-based MOR-DOR heterodimer luminescence, inverse agonism; inhibition, % at 9.3 µM; 340,000 tested, 0.21% active; AID 504357; in the data active = inhibition above about 22%, passing the limit was not always enough
Large screens that a line does not name were inactive. Sampled rows, rich in hits. Any-hit rate of the full collection: about 1.4%.

O=C(Cc1c[nH]c2ccccc12)NCc1ccncc1	HTR5A ag 10.9
Cn1c(=NC(=O)CCl)sc2ccccc21	OPRM1-OPRD1 ag 47, HTR5A ag 57
CCOC(=O)C1(CC2CCCCO2)CCN(Cc2nc(C(C)C)cs2)CC1 (stereo unspecified)	none
COc1ccc(-n2c(Cn3c(=O)sc4ccccc43)nnc2SC)cc1	HTR5A ag 11.8
COc1ccc(C[C@H]2CN3C(=NC[C@H]3Cc3ccccc3)N2CCNC(=O)c2ccc(C)c(Br)c2)cc1	none
CCN(CC)CCN(C(=O)CCS(=O)(=O)c1ccccc1)c1nc2c(C)cc(C)cc2s1	HTR5A ag 12.6
Cc1ccc(C)n1-c1sc2c(c1C#N)CCC(C)C2 (stereo unspecified)	HTR5A ag 12.6
O=C(CCC(=O)N1CCOCC1)Nc1ccc(Cl)c(Cl)c1	none
COc1cc(C(=O)O/N=C2\C=CC(=O)C=C2C)cc(OC)c1OC	none
CCN(c1ccccc1)S(=O)(=O)c1ccc(Cl)c(NC(=O)CSc2ncn[nH]2)c1	none
COc1ccc(CNC(=O)COC(=O)c2cc(C)oc2C)cc1	none (no result: Arrestin-AP2 inh, HTR5A inv ag, OPRM1-OPRD1 ag, HTR5A ag, MOR-DOR inv ag)
CCOc1ccc(-c2nonc2NC(=O)c2ccco2)cc1OCC	HTR5A ag 13
CN(C)C(CNC(=O)CCNC(=O)c1ccc(Br)cc1)c1ccco1 (stereo unspecified)	none
COCOCCn1cc(CN2CCS(=O)(=O)N(Cc3ccc(-c4ccc(Cl)c(Cl)c4)cc3)C(C)C2=O)nn1 (stereo unspecified)	none (no result: Arrestin-AP2 inh, HTR5A inv ag, OPRM1-OPRD1 ag, HTR5A ag, MOR-DOR inv ag)
CCOC(=O)C1(CCCc2ccccc2)CCN(C(=O)c2n[nH]c(CC)c2C)CC1	none (no result: Arrestin-AP2 inh, HTR5A inv ag, OPRM1-OPRD1 ag, HTR5A ag, MOR-DOR inv ag)
CNCCCCOc1ccccc1-c1ccccc1	HTR5A ag 9.9
Cn1c(/C=C/c2ccc(Cl)cc2)nc2ccccc2c1=O	HTR5A ag 9.8
Cc1cccc2c1NC(=O)C2(c1ccc(O)cc1)c1ccc(O)cc1	OPRM1-OPRD1 ag 124, HTR5A ag 44
COc1cccc(C(=O)COc2ccc3ccc(=O)oc3c2)c1	HTR5A ag 12.0
Cc1nn(-c2ccccc2)c(C)c1NC(=O)COc1ccc2ccccc2c1	HTR5A ag 10
COc1ccc(NC(=O)Cn2nnc(C(=O)NCc3ccc4c(c3)OCO4)c2N)cc1	none
CCOC(=O)c1c(C)[nH]c(C(=O)N(C)CC(=O)Nc2ccc(OCC)c(OCC)c2)c1C	none (no result: Arrestin-AP2 inh, HTR5A inv ag, OPRM1-OPRD1 ag, HTR5A ag, MOR-DOR inv ag)
CN1CCN(C(=O)C(=O)c2cn(CC(=O)N3CCOCC3)c3ccccc23)CC1	none (no result: Arrestin-AP2 inh, HTR5A inv ag, OPRM1-OPRD1 ag, HTR5A ag, MOR-DOR inv ag)
CC1Cc2ccccc2N1C(=O)COC(=O)c1cccnc1Cl (stereo unspecified)	HTR5A ag 10.9
COc1ccc2sc(N(CCCN(C)C)C(=O)c3ccc(S(=O)(=O)N4CCc5ccccc5C4)cc3)nc2c1	OPRM1-OPRD1 ag 23, HTR5A ag 14
Cc1c(Nc2cc(Cl)c3nonc3c2[N+](=O)[O-])c(=O)n(-c2ccccc2)n1C	HTR5A inv ag 33, MOR-DOR inv ag 46
COc1ccc(CC(=O)Nc2ccc(-c3nc4cc(C)ccc4o3)c(O)c2)cc1OC	HTR5A ag 14
COc1ccccc1NS(=O)(=O)c1ccc(OC)c(OC)c1	HTR5A ag 10.2
Cc1ccc(OCC(O)Cn2c(=N)n(Cc3ccccc3)c3ccccc32)cc1 (stereo unspecified)	HTR5A ag 12
CCN(CC)S(=O)(=O)c1ccc(NC(=O)COc2c(OC)cccc2OC)cc1	HTR5A ag 13
O=C(Nc1cccc(C(F)(F)F)c1)c1sc(Cl)nc1C(F)(F)F	HTR5A ag 9.4
CN1CCN(C(=S)SCc2nc(N)nc(Nc3ccc(F)cc3)n2)CC1	HTR5A ag 10.8
CCCCOc1ccc(-c2c(C(=O)Nc3ccccc3)c(C)[nH]c(=S)c2C#N)cc1	HTR5A ag 14
Cc1cc(CN2CCCC(C(=O)Nc3ccc(-c4nc5ccccc5[nH]4)cc3)C2)n[nH]1 (stereo unspecified)	none
COc1cc(C2C(C#N)=C(N)N(N(C)C)C3=C2C(=O)CCC3)cc(OC)c1OC (stereo unspecified)	none
CCCCCCCCCCCCCCC(O)C[N+](C)(CCO)CCO (stereo unspecified)	none
CCCCCCN1C[C@@H](O)[C@H](n2cc(COC(=O)c3ccccc3)nn2)C[C@@H]1c1ccccc1	none (no result: Arrestin-AP2 inh, HTR5A inv ag, OPRM1-OPRD1 ag, HTR5A ag, MOR-DOR inv ag)
Cc1[nH]c(=S)c(C#N)c(C)c1Cc1ccccc1	none (no result: HTR5A inv ag, DAGLB inhibitor, OPRM1-OPRD1 ag, HTR5A ag, MOR-DOR inv ag)
COc1cccc(C(=O)Nc2ccc3c(cc2=O)[C@@H](NC(C)=O)CCc2cc(OC)c(OC)c(OC)c2-3)c1	HTR5A ag 52
O=C1NN(c2ccccc2)C(=O)C1=Cc1ccccc1O	none (no result: Arrestin-AP2 inh, HTR5A inv ag, OPRM1-OPRD1 ag, HTR5A ag, MOR-DOR inv ag)
CN1CCN(c2ccccc2NC(=O)c2ccc(-c3cccc(Cl)c3)o2)CC1	OPRM1-OPRD1 ag 62
COc1ccc(N(C(=O)CCl)C(C(=O)NCCc2ccccc2)c2cccs2)cc1Cl (stereo unspecified)	OPRM1-OPRD1 ag 66, HTR5A ag 54
CC(=O)c1sc2nc(SCC(=O)NCCc3ccccc3)[nH]c(=O)c2c1C	HTR5A ag 13
CC(=O)Nc1cc(OC(C)=O)c2nonc2c1OC(C)=O	OPRM1-OPRD1 ag 23
CCCOc1ccc(C(=O)Nc2ccc(N3CCN(C(C)=O)CC3)cc2)cc1	none
CC(=O)Nc1sc2c(c1C#N)CCC(C)C2 (stereo unspecified)	none
O=[N+]([O-])c1ccc(O)c(/C=N/NC(=S)Nc2ccc(Cl)cc2Cl)c1	none
O=C1OC(Cc2ccccc2)(c2ccccc2)c2ccccc21 (stereo unspecified)	none (no result: Arrestin-AP2 inh, HTR5A inv ag, OPRM1-OPRD1 ag, HTR5A ag, MOR-DOR inv ag)
CCOC(=O)C(Cc1ccccc1)NC(C)=O (stereo unspecified)	HTR5A ag 12.2
CCc1sc(C(=O)NCCCn2ccnc2)cc1Br	HTR5A ag 10
C=CCn1ccc(=O)nc1SC	none
CC(C)CC(C(=O)N1CCc2ccccc2C1)N1C(=O)c2ccccc2C1=O (stereo unspecified)	none
CCc1ccc(S(=O)(=O)c2nnn3c2nc(NCCNC(C)=O)c2ccccc23)cc1	HTR5A ag 11.1
COc1cc(S(=O)(=O)NCc2cccnc2)c(OC)cc1Br	HTR5A ag 10.0
Cc1ccc2nc(N3CCN(c4cccc(C)c4C)CC3)c3nnnn3c2c1	none
O=C(Nc1ccncc1)Nc1cccc(C(F)(F)F)c1	HTR5A ag 10
CCCCN1C(=O)C(CC(=O)NC2CCCCC2)CC(C(=O)N(C)C)=C1C (stereo unspecified)	none (no result: Arrestin-AP2 inh, HTR5A inv ag, OPRM1-OPRD1 ag, HTR5A ag, MOR-DOR inv ag)
O=C(CSC(=S)N1CCCC1)NCCc1ccccc1	none
Nc1ccn(C2OC(CCl)C(O)C2O)c(=O)n1 (stereo unspecified)	none (no result: Arrestin-AP2 inh, HTR5A inv ag, OPRM1-OPRD1 ag, HTR5A ag, MOR-DOR inv ag)
CCCCN1C(=O)C(CC(=O)NCCc2ccccn2)CC(C(=O)N(CC)CC)=C1C (stereo unspecified)	none (no result: Arrestin-AP2 inh, HTR5A inv ag, OPRM1-OPRD1 ag, HTR5A ag, MOR-DOR inv ag)
CCCc1nnc(SCC(=O)N2CCOCC2)n1Cc1ccco1	HTR5A ag 9.6
CC1=CC2(C)NC(=O)C(C)C12 (stereo unspecified)	none (no result: Arrestin-AP2 inh, HTR5A inv ag, OPRM1-OPRD1 ag, HTR5A ag, MOR-DOR inv ag)
Cc1nc2c(C)c(C)c(C)c(C)c2nc1C	none (no result: HTR5A inv ag, DAGLB inhibitor, OPRM1-OPRD1 ag, HTR5A ag, MOR-DOR inv ag)
